Experimental findings from ChEMBL document CHEMBL2401705, “Discovery of triazines as potent, selective and orally active PDE4 inhibitors” (Bioorg Med Chem Lett, 2013) are described below.

Molecules are shown by their SMILES. In brackets after ≈: the same amount, converted by molar mass.

Data set [1] concerns the target 3',5'-cyclic-AMP phosphodiesterase 4D (Rattus norvegicus, UniProt P14270). The data set can be described thus: Inhibition of rat PDE4D3.
For data set [2], the target named is Cytochrome P450 2D6 (Homo sapiens, UniProt P10635). The data set can be described thus: Inhibition of CYP2D6 (unknown origin). The class given is ADME.
The nature of data set [3]: Aqueous solubility of the compound at pH 7.4. The settings on record: buffer.
Data set [4] can be described thus: Inhibition of CYP3A4D (unknown origin). It counts as ADME, Homo sapiens.
The target of data set [5] is Cytochrome P450 1A2 (Homo sapiens, UniProt P05177). The data set can be described thus: Inhibition of CYP1A2 (unknown origin). It counts as ADME.
Chain of Cytochrome P450 1A2 (P05177 whole entry): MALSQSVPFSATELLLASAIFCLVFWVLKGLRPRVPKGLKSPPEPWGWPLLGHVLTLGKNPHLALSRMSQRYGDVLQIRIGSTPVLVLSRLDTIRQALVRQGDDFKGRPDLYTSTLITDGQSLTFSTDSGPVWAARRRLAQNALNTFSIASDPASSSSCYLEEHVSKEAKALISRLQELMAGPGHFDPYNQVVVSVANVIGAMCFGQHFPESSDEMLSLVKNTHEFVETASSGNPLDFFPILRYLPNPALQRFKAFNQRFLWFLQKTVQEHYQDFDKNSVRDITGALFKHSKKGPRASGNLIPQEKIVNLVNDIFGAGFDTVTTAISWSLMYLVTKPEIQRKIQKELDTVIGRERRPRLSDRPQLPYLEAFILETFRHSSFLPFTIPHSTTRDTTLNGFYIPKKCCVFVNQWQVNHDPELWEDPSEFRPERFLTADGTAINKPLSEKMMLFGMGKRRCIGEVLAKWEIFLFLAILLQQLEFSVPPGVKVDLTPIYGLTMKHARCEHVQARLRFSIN
Data set [6] deals with High affinity cGMP-specific 3',5'-cyclic phosphodiesterase 9A (Homo sapiens, UniProt O76083). Briefly: Inhibition of human recombinant PDE9A.
Chain of High affinity cGMP-specific 3',5'-cyclic phosphodiesterase 9A (O76083 whole entry): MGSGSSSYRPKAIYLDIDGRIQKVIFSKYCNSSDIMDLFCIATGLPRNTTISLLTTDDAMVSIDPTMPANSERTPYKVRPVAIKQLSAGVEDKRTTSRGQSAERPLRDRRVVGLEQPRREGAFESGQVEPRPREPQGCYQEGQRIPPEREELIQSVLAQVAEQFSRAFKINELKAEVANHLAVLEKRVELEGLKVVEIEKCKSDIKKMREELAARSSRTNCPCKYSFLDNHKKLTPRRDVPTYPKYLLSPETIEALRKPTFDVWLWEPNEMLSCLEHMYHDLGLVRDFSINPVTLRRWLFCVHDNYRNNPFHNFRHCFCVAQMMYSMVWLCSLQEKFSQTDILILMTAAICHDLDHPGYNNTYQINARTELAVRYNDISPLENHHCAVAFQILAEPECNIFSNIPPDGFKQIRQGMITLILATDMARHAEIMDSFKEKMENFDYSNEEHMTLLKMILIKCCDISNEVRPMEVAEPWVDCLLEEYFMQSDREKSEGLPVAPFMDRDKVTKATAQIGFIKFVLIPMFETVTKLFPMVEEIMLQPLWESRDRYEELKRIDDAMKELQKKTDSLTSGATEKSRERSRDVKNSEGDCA
Data set [7] can be described thus: Volume of distribution in rat at 3 mg/kg. The class given is ADME, organism-based. On the set-up: dose 3 mg/kg. The settings on record: in vivo.
The nature of data set [8]: Intrinsic clearance in dog liver microsomes. It counts as ADME, Canis lupus familiaris, Microsome. The following applies: read-out: CLH.
The nature of data set [9]: Inhibition of CYP3A4B (unknown origin). The class given is ADME, Homo sapiens.
Data set [10] deals with 3',5'-cyclic-AMP phosphodiesterase 4B (Homo sapiens, UniProt Q07343). The data set can be described thus: Inhibition of full length PDE4B1 (unknown origin).
Data set [11] can be described thus: Inhibition of bovine retina PDE6. On the set-up: species or system Bos taurus.
Data set [12] has as its target Cytochrome P450 2C19 (Homo sapiens, UniProt P33261). Briefly: Inhibition of CYP2C19 (unknown origin). The class given is ADME.
The target of data set [13] is 3',5'-cyclic-AMP phosphodiesterase 4A (Homo sapiens, UniProt P27815). Briefly: Inhibition of human full length PDE4A4 expressed in baculovirus infected sf21 cells.
Chain of 3',5'-cyclic-AMP phosphodiesterase 4A (P27815 whole entry): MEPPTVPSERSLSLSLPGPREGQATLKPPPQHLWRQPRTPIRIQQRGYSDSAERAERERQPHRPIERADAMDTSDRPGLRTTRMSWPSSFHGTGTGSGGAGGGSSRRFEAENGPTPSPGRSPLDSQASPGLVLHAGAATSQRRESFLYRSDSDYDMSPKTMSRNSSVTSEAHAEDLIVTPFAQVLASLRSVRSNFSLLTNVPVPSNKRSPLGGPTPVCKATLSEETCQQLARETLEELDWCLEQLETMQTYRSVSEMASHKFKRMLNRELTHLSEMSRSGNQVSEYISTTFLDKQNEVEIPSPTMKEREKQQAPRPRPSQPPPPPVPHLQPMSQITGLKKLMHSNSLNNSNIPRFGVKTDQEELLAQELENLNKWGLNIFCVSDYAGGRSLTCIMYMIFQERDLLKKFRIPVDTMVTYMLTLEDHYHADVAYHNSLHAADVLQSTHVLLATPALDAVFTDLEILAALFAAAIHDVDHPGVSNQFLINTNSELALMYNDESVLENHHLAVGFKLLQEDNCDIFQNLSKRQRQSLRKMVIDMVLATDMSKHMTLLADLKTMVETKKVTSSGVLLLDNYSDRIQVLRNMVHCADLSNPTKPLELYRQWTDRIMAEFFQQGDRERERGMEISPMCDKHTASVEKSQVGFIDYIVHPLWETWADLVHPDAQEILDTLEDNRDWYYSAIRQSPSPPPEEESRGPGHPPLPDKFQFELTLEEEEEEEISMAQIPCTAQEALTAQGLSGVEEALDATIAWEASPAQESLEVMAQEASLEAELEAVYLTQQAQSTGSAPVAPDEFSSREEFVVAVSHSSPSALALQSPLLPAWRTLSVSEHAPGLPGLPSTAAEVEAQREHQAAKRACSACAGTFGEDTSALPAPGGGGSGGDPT
The target in data set [14] is serum albumin (Homo sapiens, UniProt P02768). The data set can be described thus: Binding affinity to human serum albumin. The class given is ADME. The settings on record: read-out: PB (converted).
Data set [15] relates to Rattus norvegicus. Briefly: Inhibition of LPS-induced neutrophil accumulation in rat lung at 0.1 mg/kg, po. It counts as functional.
For data set [16], the system named is Mustela putorius furo. The data set can be described thus: Inhibition of LPS-induced neutrophilia in ferret COPD model BAL-fluid at 0.01 mg/kg, po. It counts as functional. Put shortly:
(§1)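 Ferrets challenged by LPS inhalation, with compound given orally. Read-out is the change in neutrophil count in bronchoalveolar lavage fluid, expressed as percentage inhibition.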

Data set [17] has as its target Cytochrome P450 1A1 (Homo sapiens, UniProt P04798). The data set can be described thus: Inhibition of CYP1A1 (unknown origin). It counts as ADME.
The nature of data set [18]: Clearance in rat at 3 mg/kg, iv. The class given is ADME, organism-based. Also on record: dose 3 mg/kg, route intravenous. The following applies: in vivo.
Data set [19] can be described thus: Intrinsic clearance in human liver microsomes. The following applies: read-out: CLH. It counts as ADME, Microsome.
Data set [20] concerns the target Dual specificity calcium/calmodulin-dependent 3',5'-cyclic nucleotide phosphodiesterase 1B (Homo sapiens, UniProt Q01064). The data set can be described thus: Inhibition of human recombinant PDE1B.
The test system of data set [21] is Mustela putorius furo. Briefly: Toxicity in po dosed ferret assessed as first emetic dose by measuring occurrence of vomiting episode after 6 hrs. It counts as organism-based. The following applies: in vivo. A digest of the protocol:
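Ferrets were given oral doses and watched for 6 h after administration for a vomiting episode; the first emetic dose was reported in mg/kg.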

Data set [22] concerns the target cAMP and cAMP-inhibited cGMP 3',5'-cyclic phosphodiesterase 10A (Homo sapiens, UniProt Q9Y233). Briefly: Inhibition of human recombinant PDE10A.
Data set [23] has as its target cGMP-specific 3',5'-cyclic phosphodiesterase (Homo sapiens, UniProt O76074). The data set can be described thus: Inhibition of human recombinant PDE5A.
For data set [24], the target named is Cytochrome P450 2C9 (Homo sapiens, UniProt P11712). Briefly: Inhibition of CYP2C9 (unknown origin). The class given is ADME.
Data set [25] deals with Blood. The data set can be described thus: Inhibition of TNFalpha production in human whole blood. It counts as functional, tissue-based.
Data set [26] is described as follows: Half life in rat at 3 mg/kg, iv. It counts as ADME, organism-based. Also on record: dose 3 mg/kg, route intravenous. The settings on record: in vivo.
Data set [27] deals with hERG (KCNH2) (Homo sapiens, UniProt Q12809). Briefly: Inhibition of human ERG at 10 uM. Put shortly:
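hERG measured in a binding assay, reported as percent inhibition at 10 µM.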

Data set [28] has as its target High affinity cAMP-specific and IBMX-insensitive 3',5'-cyclic phosphodiesterase 8A (Homo sapiens, UniProt O60658). Briefly: Inhibition of human recombinant PDE8A.
Data set [29] deals with Cytochrome P450 2A6 (Homo sapiens, UniProt P11509). The data set can be described thus: Inhibition of CYP2A6 (unknown origin). The class given is ADME.
Chain of Cytochrome P450 2A6 (P11509 whole entry): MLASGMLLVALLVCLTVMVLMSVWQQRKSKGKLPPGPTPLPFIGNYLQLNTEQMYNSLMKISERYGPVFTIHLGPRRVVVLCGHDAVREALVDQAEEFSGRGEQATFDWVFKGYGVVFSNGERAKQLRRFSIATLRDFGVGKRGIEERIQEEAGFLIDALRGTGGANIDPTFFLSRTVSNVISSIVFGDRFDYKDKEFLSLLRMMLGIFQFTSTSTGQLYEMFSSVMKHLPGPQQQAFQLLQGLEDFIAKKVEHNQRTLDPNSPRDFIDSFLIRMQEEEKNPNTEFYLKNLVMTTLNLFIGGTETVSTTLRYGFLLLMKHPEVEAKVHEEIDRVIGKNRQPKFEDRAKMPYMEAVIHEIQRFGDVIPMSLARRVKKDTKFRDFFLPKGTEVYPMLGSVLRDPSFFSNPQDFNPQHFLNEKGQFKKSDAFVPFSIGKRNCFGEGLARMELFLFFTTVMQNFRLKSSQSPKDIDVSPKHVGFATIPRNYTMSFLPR
Data set [30] concerns Mustela putorius furo. The data set can be described thus: Inhibition of LPS-induced neutrophilia in ferret COPD model BAL-fluid at 0.1 mg/kg, po. It counts as functional. A digest of the protocol:
as §1

Data set [31] addresses cGMP-inhibited 3',5'-cyclic phosphodiesterase 3A (Homo sapiens, UniProt Q14432). The data set can be described thus: Inhibition of human recombinant PDE3A.
The nature of data set [32]: Cmax in rat at 3 mg/kg, po. The settings on record: in vivo. The class given is ADME, organism-based. On the set-up: dose 3 mg/kg, route oral.
The nature of data set [33]: Intrinsic clearance in rat liver microsomes. It counts as ADME, Microsome. The settings on record: read-out: CLH.
Data set [34] concerns PBMC. Briefly: Inhibition of TNFalpha production in human PBMC. It counts as functional, cell-based.
In data set [35] the target is cGMP-dependent 3',5'-cyclic phosphodiesterase (Homo sapiens, UniProt O00408). Briefly: Inhibition of human recombinant PDE2A.
Data set [36] addresses Dual 3',5'-cyclic-AMP and -GMP phosphodiesterase 11A (Homo sapiens, UniProt Q9HCR9). The data set can be described thus: Inhibition of human recombinant PDE11A.
Data set [37] can be described thus: Oral bioavailability in rat. It counts as ADME, organism-based. The settings on record: in vivo.
Data set [38] is described as follows: Inhibition of CYP3A4Q (unknown origin). It counts as ADME, Homo sapiens.
For data set [39], the target named is Phosphodiesterase 4 (Homo sapiens, UniProt P27815+Q08499+Q07343+Q08493). Briefly: Inhibition of PDE4 (unknown origin). The class given is protein assay.

Chain of Dual 3',5'-cyclic-AMP and -GMP phosphodiesterase 11A (Q9HCR9 whole entry): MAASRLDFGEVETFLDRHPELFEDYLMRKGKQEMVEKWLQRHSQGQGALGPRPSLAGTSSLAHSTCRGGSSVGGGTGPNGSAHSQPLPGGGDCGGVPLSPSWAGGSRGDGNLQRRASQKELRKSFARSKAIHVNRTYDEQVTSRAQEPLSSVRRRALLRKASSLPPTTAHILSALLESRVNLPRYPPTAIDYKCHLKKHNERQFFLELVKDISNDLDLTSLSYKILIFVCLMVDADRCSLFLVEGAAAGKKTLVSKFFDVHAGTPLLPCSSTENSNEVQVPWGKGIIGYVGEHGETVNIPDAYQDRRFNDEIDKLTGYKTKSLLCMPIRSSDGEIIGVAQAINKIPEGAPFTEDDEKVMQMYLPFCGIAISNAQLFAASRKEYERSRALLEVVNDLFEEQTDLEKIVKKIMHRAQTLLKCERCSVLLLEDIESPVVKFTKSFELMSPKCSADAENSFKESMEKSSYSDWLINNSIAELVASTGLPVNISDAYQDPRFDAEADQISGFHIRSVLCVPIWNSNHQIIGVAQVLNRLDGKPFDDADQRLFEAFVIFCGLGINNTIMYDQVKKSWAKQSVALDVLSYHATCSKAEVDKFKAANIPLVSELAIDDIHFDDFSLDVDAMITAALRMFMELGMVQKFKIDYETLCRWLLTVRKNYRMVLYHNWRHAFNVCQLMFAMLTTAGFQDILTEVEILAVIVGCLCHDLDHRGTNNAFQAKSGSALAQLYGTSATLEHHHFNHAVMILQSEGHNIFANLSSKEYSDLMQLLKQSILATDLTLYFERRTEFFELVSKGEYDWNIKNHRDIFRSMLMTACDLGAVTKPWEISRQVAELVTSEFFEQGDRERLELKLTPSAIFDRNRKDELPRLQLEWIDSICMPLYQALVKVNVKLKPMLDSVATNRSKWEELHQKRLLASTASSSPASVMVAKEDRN
Chain of Cytochrome P450 2C19 (P33261 whole entry): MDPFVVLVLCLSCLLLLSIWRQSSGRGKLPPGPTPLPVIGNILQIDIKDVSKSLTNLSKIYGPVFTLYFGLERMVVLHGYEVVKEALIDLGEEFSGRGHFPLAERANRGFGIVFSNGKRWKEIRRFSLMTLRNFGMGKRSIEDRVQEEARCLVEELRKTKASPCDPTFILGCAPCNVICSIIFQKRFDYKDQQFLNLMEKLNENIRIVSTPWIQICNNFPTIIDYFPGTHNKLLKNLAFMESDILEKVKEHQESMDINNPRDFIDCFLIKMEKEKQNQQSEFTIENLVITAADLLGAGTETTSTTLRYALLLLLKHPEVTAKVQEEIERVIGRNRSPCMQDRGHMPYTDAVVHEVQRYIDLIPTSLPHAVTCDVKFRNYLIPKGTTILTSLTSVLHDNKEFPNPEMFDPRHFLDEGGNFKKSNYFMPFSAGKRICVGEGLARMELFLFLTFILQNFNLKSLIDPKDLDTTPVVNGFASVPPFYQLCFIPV
Chain of Cytochrome P450 1A1 (P04798 whole entry): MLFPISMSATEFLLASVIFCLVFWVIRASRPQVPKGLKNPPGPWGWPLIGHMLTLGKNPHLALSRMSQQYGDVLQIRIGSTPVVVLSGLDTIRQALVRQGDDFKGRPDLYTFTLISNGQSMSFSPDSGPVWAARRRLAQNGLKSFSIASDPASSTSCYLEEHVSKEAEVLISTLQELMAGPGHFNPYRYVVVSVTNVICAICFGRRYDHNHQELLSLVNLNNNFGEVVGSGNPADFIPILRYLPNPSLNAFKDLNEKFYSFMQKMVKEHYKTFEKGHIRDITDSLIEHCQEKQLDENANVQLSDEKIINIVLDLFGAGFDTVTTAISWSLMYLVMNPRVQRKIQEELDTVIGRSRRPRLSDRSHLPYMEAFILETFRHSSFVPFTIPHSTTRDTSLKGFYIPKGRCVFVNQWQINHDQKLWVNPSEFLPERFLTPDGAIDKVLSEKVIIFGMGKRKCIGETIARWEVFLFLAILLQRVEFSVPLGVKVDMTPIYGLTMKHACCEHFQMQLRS
Chain of Dual specificity calcium/calmodulin-dependent 3',5'-cyclic nucleotide phosphodiesterase 1B (Q01064 whole entry): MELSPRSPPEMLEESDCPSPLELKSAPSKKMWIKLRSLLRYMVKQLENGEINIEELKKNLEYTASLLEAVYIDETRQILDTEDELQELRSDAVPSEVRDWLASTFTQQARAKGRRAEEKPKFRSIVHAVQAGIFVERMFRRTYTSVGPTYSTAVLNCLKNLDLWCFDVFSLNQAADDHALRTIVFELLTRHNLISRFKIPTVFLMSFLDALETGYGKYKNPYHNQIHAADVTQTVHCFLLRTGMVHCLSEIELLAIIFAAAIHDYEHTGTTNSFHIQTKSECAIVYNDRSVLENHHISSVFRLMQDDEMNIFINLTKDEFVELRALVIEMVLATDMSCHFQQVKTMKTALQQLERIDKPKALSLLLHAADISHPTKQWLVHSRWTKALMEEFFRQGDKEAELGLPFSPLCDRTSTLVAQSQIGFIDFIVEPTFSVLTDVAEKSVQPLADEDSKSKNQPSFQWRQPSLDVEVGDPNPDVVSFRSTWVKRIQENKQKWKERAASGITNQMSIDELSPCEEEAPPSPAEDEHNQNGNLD

For the compound `CCC(C#N)(CC)Nc1nc(NC)nc(-n2cncn2)n1`, the IC50 was 0.00118 µM in [1]; over 10 µM in data set [2]; over 10 µM in data set [4]; over 10 µM in [5]; over 1 µM in data set [6]; over 10 µM in [9]. For the same compound, the IC50 was 0.00087 µM in data set [10]; over 1 µM in data set [11]; over 10 µM in [12]; 0.00081 µM in data set [13]; over 10 µM in data set [17]; over 1 µM in [20]. Also, the IC50 is over 1 µM in [22]; over 1 µM in data set [23]; over 10 µM in data set [24]; 0.055 µM in data set [25]; over 1 µM in data set [28]; over 10 µM in data set [29]. Moreover, the IC50 in data set [31] is over 1 µM; in data set [34], 0.022 µM; in [35] it was over 1 µM; in [36] it was over 1 µM; in [38] it was over 10 µM. This compound returned a solubility in data set [3] of 165 µg/mL (≈ 574 µM). The Vd in data set [7] was 0.5 L/kg. In addition, the values for the CLint scaled in [8], in data set [19] and in data set [33] were under 1 mL/min/kg, under 1 mL/min/kg and 26 mL/min/kg, respectively. In addition, the fraction unbound in data set [14] is 0.49. The inhibition in vivo at 0.1 mg/kg in data set [15] was found to be 41%; in data set [30], 66%. Also, the inhibition in vivo at 0.01 mg/kg in [16] was determined as 33%. Further, the clearance in data set [18] amounted to 3.3 mL/min/kg. Moreover, in data set [21], the Activity is 3 mg/kg. The compound also had a half-life in [26] of 1.7 h. The compound also registered an inhibition at 10 µM in [27] of 6%. In data set [32], this compound had a peak concentration (Cmax) of 669 ng/mL. The compound further gave a bioavailability in data set [37] of 41%.

As to `O=S1(=O)CCN(c2nc(NC3CC3)nc(C3CC3)n2)C1`, in [39], the concentration for half-maximal inhibition (IC50) worked out at 0.14 µM.
